Screening results as filed in PubChem BioAssay.
This is one part of a sample in which hits are shown more often than they occur.
PGC1a acetyl up: raises PGC1a acetylation signal in U2OS cells; U2OS PGC1a acetylation AlphaScreen, overnight; activation, % at 15.6 µM; 0.21% of 350,000 active;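 active = every replicate reaching activation of at least 50%, whatever the mean replicate activation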;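 also: hits raise the AlphaScreen acetylation signal above neutral controls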
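detection = AlphaScreen lysate read | assay system = U2OS cells expressing flag-PGC1a plus GCN5 | input = 7000 cells/well | dosing = one concentration | times = compound overnight at 37 °C, each detection step 1 h RT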
* marks the source's active call; other numbers are inactive results.

SMILES	PGC1a acetyl up
Cc1ccc(-c2cnc3c(c2)C(=O)N([C@@H](C)CO)C[C@@H](C)[C@H](CN(C)C)O3)cc1	-109
C[C@@H]1CCCCO[C@@H](CN(C)C(=O)c2ccncc2)[C@@H](C)CN([C@H](C)CO)C(=O)c2cc(NC(=O)CCCCCC(=O)Nc3ccccc3N)ccc2O1	-99
CC1(Cc2ccc(Cl)s2)C(=O)Nc2c(Cl)ccc(Cl)c21 (centres undefined)	65*
Cc1cccc(-c2ccc(C3[C@@H]4CN(Cc5cccc(F)c5)C[C@H]3N4)cc2)c1 (some centres undefined)	59*
Clc1ccc(CSc2nnc(-c3cccnc3)n2Cc2ccco2)c(Cl)c1	74*
O=C(Nc1ccccc1Cl)c1ccc([N+](=O)[O-])o1	66*
O=C(Nc1cc(C(F)(F)F)ccc1N1CCOCC1)c1ccccc1	63*
O=C(NCc1ccc2c(c1)OCO2)c1nc(S(=O)(=O)Cc2ccccc2)ncc1Cl	74*
CC(C)c1ccccc1NC(=O)Cn1c(-c2ccccc2Cl)nc2ccccc21	-43
O=C(COC(=O)c1ccccc1C(=O)c1ccc(Cl)c([N+](=O)[O-])c1)NC1CCCCCC1	160*
O=C(Cn1nc(C(=O)O)c2ccccc2c1=O)Nc1cccc(Br)c1	-52
O=[N+]([O-])c1ccc(N2CCN(C(=S)NCc3ccc(Cl)cc3)CC2)cc1	81*
CO[C@@H]1CN(C)C(=O)c2cc(NS(=O)(=O)c3ccc(Cl)cc3)ccc2OC[C@H](C)N(C)C[C@H]1C	-60
CN(C)CC(O)c1ccc(C=Cc2ccc(Cl)cc2)cc1 (centres undefined)	-51
O=C(Nc1nc2ccsc2c(=O)s1)C1CCC1	-65
COc1cccc(N(CC(=O)NCc2cccnc2)S(C)(=O)=O)c1	89*
C=C1C(=O)[C@]23C[C@H]1CCC2[C@]1(C)CCC[C@@](C)(C(=O)O)C1C[C@@H]3O (some centres undefined)	-47
CCc1nc(SCC(=O)N2c3ccccc3Sc3ccccc32)c2ccccc2n1	-43
COc1ccc(N=C2C(=Nc3ccc(OC)cc3)N(c3ccc(OC)cc3)C(=S)N2C(=O)c2ccc(OC)cc2)cc1	-46
C[C@@H](C(=O)Nc1cc(C(F)(F)F)ccc1N1CCOCC1)N1C(=O)C2CC=CCC2C1=O (some centres undefined)	-41
CC(=O)c1c(COC(=O)c2ccccc2)nc2ccccc2[n+]1[O-]	-55
CCOc1ccc(C(=O)N/N=C(\c2ccccc2)c2ccccn2)cc1	-80
CCOC(=O)c1cnn(-c2ccccc2)c1-n1cccc1C(=O)C(=O)Nc1ccc(F)cc1	78*
CC(C)CC#Cc1ccc2c(c1)O[C@H](CN(C)Cc1ccccc1)[C@H](C)CN([C@@H](C)CO)S2(=O)=O	-48
Brc1ccc2ncnc(NCc3ccccc3)c2c1	-42
SMILES	PGC1a acetyl up
COc1ccc(NC(=O)/C(Cl)=C(/Cl)S(=O)(=O)Cc2ccccc2)cn1	-64
Cc1cccc(NS(=O)(=O)c2ccc(NC(=O)CN(c3cc([N+](=O)[O-])ccc3C)S(C)(=O)=O)cc2)c1	378*
Cc1noc(C)c1S(=O)(=O)N(C)C[C@H]1Oc2ccc(NC(=O)Nc3ccccc3)cc2CC(=O)N([C@H](C)CO)C[C@H]1C	-56
O=C(NCC[C@@H]1CC[C@H](NS(=O)(=O)Cc2ccccc2)[C@H](CO)O1)C1CCC1	-61
COc1ccc(-c2cnc3c(c2)C(=O)N([C@H](C)CO)C[C@H](C)[C@@H](CN(C)C(=O)C2CCC2)O3)cc1	-44
O=C(Cc1ccccn1)N[C@@H]1CC[C@@H](CCn2cc(-c3ccccc3)nn2)O[C@H]1CO	133*
O=C1CC(Sc2nnc(-c3ccccc3O)o2)C(=O)N1c1ccccc1 (centres undefined)	86*
O=C(Cc1ccccn1)NCC[C@@H]1CC[C@@H](NC(=O)Nc2ccc(C(F)(F)F)cc2)[C@@H](CO)O1	-45
COc1ccc(S(=O)(=O)N(C)C[C@@H]2Oc3ncc(-c4ccccc4)cc3C(=O)N([C@H](C)CO)C[C@@H]2C)cc1	-47
CCc1nnc(N/N=C/c2ccccc2Cl)n1N	-72
O=C(C[C@@H]1C=C[C@@H](NC(=O)CN2CCOCC2)[C@H](CO)O1)NC1CCCCC1	-51
COc1ccc(OCCCC(=O)OCC(=O)Nc2c(C)nn(-c3ccccc3)c2C)cc1	-85
Cc1ccccc1Nc1ncnc2c1cnn2-c1ccccc1	-63
CCOc1ccc2c(c1)C(C)=CC(C)(C)N2S(=O)(=O)c1ccc(C)cc1	64*
CN1CCN2c3ncccc3Cc3ccccc3[C@@H]2C1	-46
CSCC(O)Cn1[nH]c(=O)c2cc(Cl)c(Cl)cc2c1=O (centres undefined)	-84
Cc1ccccc1OCC(=O)OCC(=O)NCc1ccc2c(c1)OCO2	68*
COc1cc(CN2C[C@@H]3N[C@H](C2)C3c2ccc(-c3cccc(OC)c3)cc2)cc(OC)c1 (some centres undefined)	69*
Cn1c(SC2=CS(=O)(=O)c3ccccc32)nc2ccccc21	260*
Cc1c(CCOC(=O)CC23CC4CC(CC(C4)C2)C3)sc[n+]1Cc1ccccc1	61*
O=C(Cc1ccccc1)N1CC[C@@H]2[C@H]1c1cc(C#Cc3ccccc3)ccc1N[C@@H]2CO	64*
C[C@H](CO)N1C[C@H](C)[C@@H](CN(C)C(=O)Nc2ccc(-c3cccs3)cc2)OCc2cnnn2CCCC1=O	-46
O=C(c1cccc([N+](=O)[O-])c1)N1CCc2ccccc21	-44
COc1ccc(OC)c(Nc2ccc(C(=O)O)cc2[N+](=O)[O-])c1	-42
COc1ccccc1OCCn1c(C(C)O)nc2ccccc21 (centres undefined)	57*
SMILES	PGC1a acetyl up
O=[N+]([O-])c1ccc(Oc2ccc(F)cc2)c2ccncc12	-43
CCCOC1CCCN(C(=O)c2cc(Cl)c(Cl)cc2C(=O)O)C1 (centres undefined)	87*
CCc1oc2c(C)c(O)ccc2c(=O)c1-c1ccc2ccccc2n1	-49
C[C@@H]1CN([C@H](C)CO)C(=O)c2cc(/C=C/c3ccccc3)cnc2O[C@@H]1CN(C)Cc1cccnc1	-65
C[C@H](CO)N1C[C@H](C)[C@H](CN(C)C(=O)CN(C)C)Oc2cc(-c3cncnc3)ccc2S1(=O)=O	-52
O=C(c1cc(-c2ccccc2)nc2ccccc12)N1N=C(C(F)F)CC1(O)C(F)F (centres undefined)	-38
Cc1noc(C)c1NC(=O)Nc1ccc2c(c1)C(=O)N([C@H](C)CO)C[C@@H](C)[C@@H](CN(C)S(=O)(=O)c1ccc(F)cc1)OCCCC[C@@H](C)O2	-42
O=C1/C(=C\c2ccco2)SC(=S)N1Cc1ccccc1	-41
CCCCn1c(SCC(=O)NCc2ccc3c(c2)OCO3)nnc1C(CC)N(C)C (centres undefined)	-44
CC(C)C#Cc1cnc2c(c1)C(=O)N([C@@H](C)CO)C[C@@H](C)[C@@H](CN(C)C(=O)c1ccccn1)O2	-44
Cn1nc(C(=O)N2CCCCC2)c2c1-c1ccccc1S(=O)(=O)C2	-48
CCOc1nc(NC(=O)NS(=O)(=O)c2ccccc2F)nc(-c2ccccc2)n1	-50
O=C(C[C@@H]1C[C@@H]2c3cc(NC(=O)Nc4ccccc4F)ccc3O[C@@H]2[C@H](CO)O1)NCc1ccc(Oc2ccccc2)cc1	-41
Cc1[nH]c2ccc(C(C)C)cc2c1CC(=O)O	-76
CCC(=O)NC1(Cc2ccc(O)cc2)CCCCC1	-44
CC(=NNC(=S)N1CCC1)c1ccccn1	190*
Cc1ccc(S(=O)(=O)C(C#N)c2nc3ccccc3nc2N2CCCC2)cc1 (centres undefined)	-50
O=C(Nc1cccc(F)c1)N1C[C@@H]2N[C@H](C1)C2c1ccc(-c2ccc(F)cc2)cc1 (some centres undefined)	73*
CN(C)CCNC(=O)c1cccc2c(-c3ccc(F)c(F)c3)coc12	78*
CC1OC(CC(=O)O)CC2=C1C(=O)c1c(O)cccc1C2=O (centres undefined)	-75
CO[C@@H]1CN(C)C(=O)c2cc(NC(=O)c3ccc4c(c3)OCO4)ccc2OC[C@@H](C)N(CC2CC2)C[C@H]1C	-105
C[C@@H]1CN([C@H](C)CO)C(=O)c2cc(NC(=O)Nc3ccc(F)cc3)ccc2O[C@@H](C)CCCCO[C@@H]1CN(C)C(=O)NC1CCCCC1	-53
